In brackets after ≈: the same amount, converted by molar mass.
Key:
Staphylococcus aureus [1] = test: In vitro minimum inhibitory concentration against Methicillin-resistant Staphylococcus aureus upon incubation at 37 degree C for 16 to 24 hr by dissolving in DMSO (1%); assay type: functional
Procedure, shortened: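 Broth microdilution (modified NCCLS M7-A4). Staphylococci grown to log phase in Luria broth, seeded at (3-7) × 10⁵ CFU/mL. Compounds 2-fold diluted from DMSO stocks, 20 to 1.25 µg/mL, final 1% DMSO, in duplicate. Incubated 37 °C, 16-24 h, with shaking. OD600 read.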

Enterococcus faecalis = test: In vitro minimum inhibitory concentration against Enterococcus faecalis upon incubation at 37 degree C for 16 to 24 hr by dissolving in DMSO (1%); assay type: functional
Procedure, shortened: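 Log-phase E. faecalis was grown in brain-heart infusion broth and seeded at (3-7) × 10^5 CFU/mL. Duplicate 2-fold dilutions ran from 20 to 1.25 µg/mL, final 1% DMSO. After 16-24 h at 37 °C with shaking, OD600 was read.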

Enterococcus faecium [2] = test: In vitro minimum inhibitory concentration against Enterococcus fecium upon incubation at 37 degree C for 16 to 24 hr by dissolving in DMSO (1%); assay type: functional
Procedure, shortened: (§1)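 Broth microdilution (modified NCCLS M7-A4). Enterococci grown to log phase in brain-heart infusion broth, seeded at (3-7) × 10⁵ CFU/mL. Compounds 2-fold diluted from DMSO stocks, 20 to 1.25 µg/mL, final 1% DMSO, in duplicate. Incubated 37 °C, 16-24 h, with shaking. OD600 read.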

Staphylococcus aureus [3] = test: In vitro minimum inhibitory concentration against Staphylococcus aureus (Smith) upon incubation at 37 degree C for 16 to 24 hr by dissolving in DMSO (1%); assay type: functional
Enterococcus faecium [4] = test: In vitro minimum inhibitory concentration against Vancomycin resistant Enterococci faecium upon incubation at 37 degree C for 16 to 24 hr by dissolving in DMSO (1%); assay type: functional; procedure, shortened: as §1
Bacillus subtilis = test: In vitro minimum inhibitory concentration against Bacillus subtilis upon incubation at 37 degree C for 16 to 24 h; assay type: functional
Staphylococcus aureus [5] = test: In vitro minimum inhibitory concentration against Staphylococcus aureus upon incubation at 37 degree C for 16 to 24 hr by dissolving in DMSO (1%); assay type: functional
[6] = target: DNA polymerase III PolC-type (Bacillus subtilis (strain 168), UniProt P13267); test: Inhibitory concentration against Bacillus subtilis DNA polymerase IIIC using [3H]dTMP 250 pM (30 degree C for 10 min)
Sequence of DNA polymerase III PolC-type (P13267 whole entry, the tested form may be a part): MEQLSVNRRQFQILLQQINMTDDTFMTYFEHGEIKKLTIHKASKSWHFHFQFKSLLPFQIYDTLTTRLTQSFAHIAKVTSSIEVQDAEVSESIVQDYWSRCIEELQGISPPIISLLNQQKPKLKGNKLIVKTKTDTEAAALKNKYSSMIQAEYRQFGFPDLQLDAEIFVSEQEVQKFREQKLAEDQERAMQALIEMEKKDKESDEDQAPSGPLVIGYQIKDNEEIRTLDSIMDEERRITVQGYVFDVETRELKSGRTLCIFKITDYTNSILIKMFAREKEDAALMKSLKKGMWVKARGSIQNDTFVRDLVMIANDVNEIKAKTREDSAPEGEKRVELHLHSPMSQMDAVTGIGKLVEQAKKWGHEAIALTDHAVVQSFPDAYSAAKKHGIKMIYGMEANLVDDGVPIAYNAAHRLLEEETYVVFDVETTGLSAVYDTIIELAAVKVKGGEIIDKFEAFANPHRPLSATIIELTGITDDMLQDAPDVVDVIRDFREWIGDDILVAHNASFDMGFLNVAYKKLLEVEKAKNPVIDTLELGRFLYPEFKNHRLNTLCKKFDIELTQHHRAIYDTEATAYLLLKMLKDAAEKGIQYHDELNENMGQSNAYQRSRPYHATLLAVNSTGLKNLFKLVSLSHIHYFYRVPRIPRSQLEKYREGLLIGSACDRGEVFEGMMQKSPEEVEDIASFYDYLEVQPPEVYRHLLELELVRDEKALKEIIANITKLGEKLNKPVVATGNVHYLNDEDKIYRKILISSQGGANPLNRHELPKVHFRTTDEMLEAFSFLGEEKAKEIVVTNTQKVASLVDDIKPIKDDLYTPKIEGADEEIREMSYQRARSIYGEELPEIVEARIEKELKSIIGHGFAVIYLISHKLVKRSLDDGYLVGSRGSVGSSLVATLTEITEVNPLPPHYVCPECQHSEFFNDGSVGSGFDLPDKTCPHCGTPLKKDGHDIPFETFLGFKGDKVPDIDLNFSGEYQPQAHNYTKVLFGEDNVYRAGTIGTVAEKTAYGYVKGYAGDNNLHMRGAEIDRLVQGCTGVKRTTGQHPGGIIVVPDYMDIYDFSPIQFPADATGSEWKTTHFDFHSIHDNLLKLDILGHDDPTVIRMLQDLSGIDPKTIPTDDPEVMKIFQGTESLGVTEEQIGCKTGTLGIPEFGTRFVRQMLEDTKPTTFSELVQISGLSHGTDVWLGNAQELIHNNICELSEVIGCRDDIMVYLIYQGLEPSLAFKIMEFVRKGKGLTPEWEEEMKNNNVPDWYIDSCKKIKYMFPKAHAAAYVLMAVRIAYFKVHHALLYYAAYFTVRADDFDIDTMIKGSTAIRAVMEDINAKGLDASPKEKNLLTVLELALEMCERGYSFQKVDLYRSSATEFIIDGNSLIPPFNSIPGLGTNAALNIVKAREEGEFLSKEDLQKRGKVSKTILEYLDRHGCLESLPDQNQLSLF
Procedure, shortened: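 Homogeneous recombinant B. subtilis pol IIIC, 0.025-0.06 units, acted on activated calf thymus DNA with Mg2+, DTT, glycerol, dATP, dCTP, dTTP and [3H]dTTP, without dGTP. Compounds were serially diluted from DMSO. Reactions ran 10 min at 30 °C, were stopped with TCA-pyrophosphate, and the filter-collected precipitate was scintillation counted. Apparent Ki was read directly from this truncated assay; average standard deviation ±44%.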

Staphylococcus aureus [7] = test: Serum effect on MIC against Staphylococcus aureus (Smith) as ratio of MIC value in presence and absence of 50% fetal calf serum; assay type: functional
Procedure, shortened: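 Broth microdilution MIC was repeated with 50% fetal calf serum added to the growth medium (LB for S. aureus, brain-heart infusion broth for E. faecalis). The inoculum was (3-7) × 10^5 CFU/mL in 1% DMSO, incubated at 37 °C for 16-24 h, and read by OD600. The serum effect is the MIC with serum relative to the MIC without serum.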

| Structure (SMILES) | MIC (Staphylococcus aureus [1]) | MIC (Enterococcus faecalis) | MIC (Enterococcus faecium [2]) | MIC (Staphylococcus aureus [3]) | MIC (Enterococcus faecium [4]) | MIC (Bacillus subtilis) | MIC (Staphylococcus aureus [5]) | Ki [6] | MIC+/MIC- (Staphylococcus aureus [7]) |
| --- | --- | --- | --- | --- | --- | --- | --- | --- | --- |
| CCc1cc(Nc2cc(=O)n(CCCCCN3CCc4c([nH]c5ccc(OC)cc45)C3)c(=O)[nH]2)ccc1C | 10 µg/mL (≈ 19.4 µM) | > 20 µg/mL | 20 µg/mL (≈ 38.8 µM) | 10 µg/mL (≈ 19.4 µM) | 5 µg/mL (≈ 9.7 µM) | – | – | – | – |
| CCc1cc(Nc2cc(=O)n(CCCCCO)c(=O)[nH]2)ccc1C | 5 µg/mL (≈ 15.1 µM) | 2.5 µg/mL (≈ 7.54 µM) | 2.5 µg/mL (≈ 7.54 µM) | 2.5 µg/mL (≈ 7.54 µM) | 2.5 µg/mL (≈ 7.54 µM) | < 1.25 µg/mL | 5 µg/mL (≈ 15.1 µM) | 43 nM | 11.6 |
| CCc1cc(Nc2cc(=O)n(CCCCNCCO)c(=O)[nH]2)ccc1C | – | > 20 µg/mL | > 20 µg/mL | > 20 µg/mL | – | > 20 µg/mL | > 20 µg/mL | 28 nM | – |
| CCc1cc(Nc2cc(=O)n(CCCCCOC(C)=O)c(=O)[nH]2)ccc1C | 2.5 µg/mL (≈ 6.69 µM) | 5 µg/mL (≈ 13.4 µM) | 3.75 µg/mL (≈ 10 µM) | 7.5 µg/mL (≈ 20.1 µM) | 3.75 µg/mL (≈ 10 µM) | 0.625 µg/mL (≈ 1.67 µM) | 5 µg/mL (≈ 13.4 µM) | 68 nM | – |
| CCc1cc(Nc2cc(=O)n(CCCOC)c(=O)[nH]2)ccc1C | 2.5 µg/mL (≈ 7.88 µM) | 5 µg/mL (≈ 15.8 µM) | 2.5 µg/mL (≈ 7.88 µM) | 2.5 µg/mL (≈ 7.88 µM) | 2.5 µg/mL (≈ 7.88 µM) | < 1.25 µg/mL | 2.5 µg/mL (≈ 7.88 µM) | 120 nM | 4.9 |
| CCc1cc(Nc2cc(=O)n(CCCCCCCCO)c(=O)[nH]2)ccc1C | – | – | 2.5 µg/mL (≈ 6.69 µM) | – | 2.5 µg/mL (≈ 6.69 µM) | – | – | – | 21.3 |
| CCc1cc(Nc2cc(=O)n(CCCCN)c(=O)[nH]2)ccc1C.Cl | > 20 µg/mL | > 20 µg/mL | > 20 µg/mL | 10 µg/mL | – | 20 µg/mL | 20 µg/mL | – | – |
| CCc1cc(Nc2cc(=O)n(CCCCNC(=O)C3CC3)c(=O)[nH]2)ccc1C | 20 µg/mL (≈ 52 µM) | 5 µg/mL (≈ 13 µM) | – | 5 µg/mL (≈ 13 µM) | 5 µg/mL (≈ 13 µM) | – | – | – | 14.9 |
| CCc1cc(Nc2cc(=O)n(CCCC(C)=O)c(=O)[nH]2)ccc1C | 5 µg/mL (≈ 15.2 µM) | 5 µg/mL (≈ 15.2 µM) | 5 µg/mL (≈ 15.2 µM) | 2.5 µg/mL (≈ 7.59 µM) | 2.5 µg/mL (≈ 7.59 µM) | – | – | – | – |
| CCc1cc(Nc2cc(=O)n(CCOCCOc3ccccc3)c(=O)[nH]2)ccc1C | 20 µg/mL (≈ 48.8 µM) | 5 µg/mL (≈ 12.2 µM) | 2.5 µg/mL (≈ 6.11 µM) | 20 µg/mL (≈ 48.8 µM) | 5 µg/mL (≈ 12.2 µM) | < 1.25 µg/mL | 20 µg/mL (≈ 48.8 µM) | 56 nM | >5.6 |
| O=C(O)c1cn(C2CC2)c2cc(N3CCNCC3)c(F)cc2c1=O [CIPROFLOXACIN] | > 20 µg/mL | – | 5 µg/mL (≈ 15.1 µM) | 0.078 µg/mL (≈ 0.235 µM) | 20 µg/mL (≈ 60.4 µM) | 0.078 µg/mL (≈ 0.235 µM) | 0.156 µg/mL (≈ 0.471 µM) | – | – |
| CCc1cc(Nc2cc(=O)n(C/C=C/CO)c(=O)[nH]2)ccc1C | 5 µg/mL (≈ 15.9 µM) | 5 µg/mL (≈ 15.9 µM) | 2.5 µg/mL (≈ 7.93 µM) | 5 µg/mL (≈ 15.9 µM) | 2.5 µg/mL (≈ 7.93 µM) | 1.25 µg/mL (≈ 3.96 µM) | 10 µg/mL (≈ 31.7 µM) | – | 4.8 |
| CCc1cc(Nc2cc(=O)n(CCCCCCCCCCO)c(=O)[nH]2)ccc1C | – | > 20 µg/mL | > 20 µg/mL | > 20 µg/mL | – | < 1.25 µg/mL | > 20 µg/mL | 51 nM | – |
| CCc1cc(Nc2cc(=O)n(CCCCOC(C)=O)c(=O)[nH]2)ccc1C | 5 µg/mL (≈ 13.9 µM) | 5 µg/mL (≈ 13.9 µM) | 5 µg/mL (≈ 13.9 µM) | – | 5 µg/mL (≈ 13.9 µM) | – | – | – | – |
| CCc1cc(Nc2cc(=O)n(CCCCCN3CC=C(c4ccc(F)cc4)CC3)c(=O)[nH]2)ccc1C | 7.5 µg/mL (≈ 15.3 µM) | 7.5 µg/mL (≈ 15.3 µM) | 7.5 µg/mL (≈ 15.3 µM) | 7.5 µg/mL (≈ 15.3 µM) | 5 µg/mL (≈ 10.2 µM) | – | 10 µg/mL (≈ 20.4 µM) | – | – |
| CCc1cc(Nc2cc(=O)n(CCOC)c(=O)[nH]2)ccc1C | 5 µg/mL (≈ 16.5 µM) | 5 µg/mL (≈ 16.5 µM) | 2.5 µg/mL (≈ 8.24 µM) | 2.5 µg/mL (≈ 8.24 µM) | 2.5 µg/mL (≈ 8.24 µM) | < 1.25 µg/mL | 2.5 µg/mL (≈ 8.24 µM) | 127 nM | 6.9 |
| CCc1cc(Nc2cc(=O)n(CCCCNS(=O)(=O)c3ccc(C)cc3)c(=O)[nH]2)ccc1C | > 20 µg/mL | 5 µg/mL (≈ 10.6 µM) | 5 µg/mL (≈ 10.6 µM) | 5 µg/mL (≈ 10.6 µM) | 5 µg/mL (≈ 10.6 µM) | 5 µg/mL (≈ 10.6 µM) | 5 µg/mL (≈ 10.6 µM) | 230 nM | – |
| CCc1cc(Nc2cc(=O)n(CCOC(C)=O)c(=O)[nH]2)ccc1C | 5 µg/mL (≈ 15.1 µM) | 5 µg/mL (≈ 15.1 µM) | 5 µg/mL (≈ 15.1 µM) | 3.75 µg/mL (≈ 11.3 µM) | 5 µg/mL (≈ 15.1 µM) | 1.25 µg/mL (≈ 3.77 µM) | 5 µg/mL (≈ 15.1 µM) | 120 nM | – |
